RGS4 act: RGS4 potentiation or activation. HEK293 M3R/inducible RGS4, carbachol calcium flux Fluo4; stronger effect = lower value. B-score at 10 µM. 0.92% of 310,000 active;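 active = B-score of the integrated calcium signal more than 4 SD below the library mean, with starting fluorescence not abnormally high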;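 note: negative B-score means reduced calcium response which marks RGS4 activation or potentiation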
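Material: Inducible-RGS4 HEK293 cells carrying M3 receptor; also added: carbachol at ECmax as muscarinic agonist stimulus; incubation: compound preincubation 20 min at room temperature before agonist; signal: Fluo4-AM (2 µM) calcium-flux fluorescence, kinetic read; measure: integrated calcium ratio converted to B score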
MrgX1 agonist: activates human MrgX1 receptor signaling. B-score at 10 µM. 0.44% of 310,000 active. Q96LB2. MrgX1-HEK293 cells, Fluo-4 calcium fluorescence, agonist mode; stronger effect = higher value;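 active = calcium response B-score plate-corrected fluorescence ratio at least 3 library SD, with starting fluorescence B-score inside 5 SD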
Target sequence (Q96LB2 whole entry, looked up): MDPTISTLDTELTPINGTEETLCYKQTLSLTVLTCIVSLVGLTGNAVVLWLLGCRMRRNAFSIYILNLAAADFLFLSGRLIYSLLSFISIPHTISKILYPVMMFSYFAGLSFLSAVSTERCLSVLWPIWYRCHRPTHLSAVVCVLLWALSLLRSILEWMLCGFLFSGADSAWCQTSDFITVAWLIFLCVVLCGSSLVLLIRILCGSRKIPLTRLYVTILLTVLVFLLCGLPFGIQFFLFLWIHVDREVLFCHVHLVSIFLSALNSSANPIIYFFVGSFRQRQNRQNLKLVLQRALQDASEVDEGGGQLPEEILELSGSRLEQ
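Test system: Stable human MrgX1 HEK293 cell line | Schedule: Overnight plating before 1 h dye loading | Read-out basis: Baseline-normalised fluorescence change ratio, B-scored | Detection: Kinetic calcium dye fluorescence, Fluo-4 NW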
RGS4 inh: inhibitors of human RGS4 | P49798 | HEK293 M3R/RGS4 inducible, Fluo-4 calcium flux; stronger effect = higher value; triggered by carbachol at its EC20 | B-score at 10 µM | 0.45% of 310,000 active;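 active = B-score, a plate-corrected calcium signal, over three deviations above library mean, with baseline fluorescence within five deviations of library mean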;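 note: RGS4 expression induced by doxycycline in cells with stable M3 receptor; B-score is computed from the integrated fluorescence ratio over baseline after carbachol; higher B-score means a larger calcium signal and so more RGS4 inhibition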
Target sequence (P49798 whole entry, looked up): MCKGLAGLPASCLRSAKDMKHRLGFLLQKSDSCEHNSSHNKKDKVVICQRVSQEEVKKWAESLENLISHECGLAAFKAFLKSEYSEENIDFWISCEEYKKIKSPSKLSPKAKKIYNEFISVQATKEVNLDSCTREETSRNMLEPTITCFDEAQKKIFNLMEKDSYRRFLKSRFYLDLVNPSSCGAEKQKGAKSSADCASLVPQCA
MrgX1 antagonist: blocks BAM8-22 activation of human MrgX1 receptor; MRGX1-HEK293 calcium flux, Fluo-4, BAM8-22 antagonism; stronger effect = lower value; 1.3% of 310,000 active; Q96LB2; B-score at 10 µM; AID 588676;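 active = calcium-response B-score plate-corrected more than 3 library SD below zero, starting fluorescence within 5 deviations, no agonist response on first addition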;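 note: peak minus trough fluorescence over baseline after final BAM8-22 challenge near maximal dose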
MrgX1 PAM: human MrgX1 positive allosteric modulation, primary screen | Q96LB2 | MrgX1-HEK293, Fluo-4 calcium flux, FDSS; stronger effect = higher value | B-score at 10 µM | 0.63% of 310,000 active | AID 588675;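 active = plate-corrected calcium response at least 3 library SD above typical, normal starting fluorescence, not activating the receptor alone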;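 note: compound read alongside a low EC10 to EC30 dose of BAM8-22 agonist; peak minus trough fluorescence over baseline measured at the second addition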
MrgX1 antag conf: reconfirmed antagonist of human MrgX1 receptor signaling; remaining BAM8-22 calcium response % of control (stronger effect = lower value), % at 10 µM; 19% of 2,300 active; MrgX1-HEK293, BAM8-22 calcium flux, Fluo-4; stronger effect = lower value; shares compounds with MrgX1 antagonist;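 active = remaining agonist calcium response no higher than 100% minus 3 SD of agonist-only control wells, with starting fluorescence near control levels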;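 note: agonist BAM8-22 given at a near maximal EC90 to ECmax level; peak minus minimum fluorescence divided by baseline after agonist addition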
HEK293 Ca flux: activity in parental HEK293 cells lacking MrgX1; shares compounds with MrgX1 antagonist; Fluo-4 calcium fluorescence, FDSS; fluorescence ratio F(max-min)/F0 at 10 µM; 2% of 4,000 active;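 active = duplicate-averaged calcium fluorescence ratio at least three times the standard deviation of buffer wells, a nonspecific response in parental cells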
HEK293 Ca counter: counter-screen for MrgX1 allosteric activators: effect in parental HEK293 cells. shares compounds with MrgX1 antagonist. parental HEK293 calcium flux, Fluo-4 fluorescence ratio; stronger effect = higher value. fluorescence ratio F(max-min)/F0 at 10 µM. 0.4% of 4,000 active;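 active = calcium fluorescence ratio, averaged over duplicates, at least 3 SD of the buffer-well ratio, meaning a nonspecific response in receptor-free cells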;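 note: untransfected parental HEK293 lacking MrgX1 used as counterscreen for MrgX1 allosteric activators; fluorescence change taken during the second addition on a kinetic imager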
HEK293 Ca cntr2: counter-screen for MrgX1 activators: effect in parental HEK293 cells | 8.7% of 4,000 active | Fluo-4 calcium fluorescence (FDSS); stronger effect = higher value | fluorescence ratio F(max-min)/F0 at 10 µM | shares compounds with MrgX1 antagonist | AID 624115;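 active = calcium fluorescence ratio at least three times the spread of buffer wells, meaning a non-specific response in parental cells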
Starred values were filed as active, the others as inactive; i = inactive; · = not tested or not shown. Most compounds without a hit are left out; they make up all but 3.5% or so of the library.

SMILES	RGS4 act	MrgX1 agonist	RGS4 inh	MrgX1 antagonist	MrgX1 PAM	MrgX1 antag conf	HEK293 Ca flux	HEK293 Ca counter	HEK293 Ca cntr2
O=C(CNc1cccc(F)c1)N1CCc2ccccc2C1	i	i	i	i	i	·	·	·	·
CC(=O)Nc1ccc(N2CCN(Cc3ccccc3)CC2)cc1	i	i	i	i	i	·	·	·	·
COc1ccc(C2NC(C(=O)O)Cc3c2[nH]c2ccccc32)cc1OC (stereo unspecified)	i	i	i	-6.73*	i	i	i	i	i
COC(=O)/C=C1\SC(N)=NC1=O	i	i	i	i	i	·	·	·	·
c1ccc(Nc2nc(NCC3CCCO3)c3ccccc3n2)cc1 (stereo unspecified)	i	i	i	-5.09*	i	38.4%*	i	i	i
CCOC(=O)N1CCC(=NNC(=O)NC2CCCCC2)CC1	i	i	i	-21.1*	i	i	i	i	i
COc1ccc(N(C)S(=O)(=O)c2cccc(C(=O)N3CCN(S(=O)(=O)c4ccc(C)cc4)CC3)c2)cc1	i	i	i	i	i	·	·	·	·
COC(=O)CC1COc2ccccc2N1C(=O)c1cc(OC)c(OC)c(OC)c1 (stereo unspecified)	i	i	i	-4.99*	i	i	i	i	i
O=C(NCCCn1ccnc1)c1nn2c(C(F)(F)F)cc(-c3ccc(Br)cc3)nc2c1Cl	i	i	i	i	i	·	·	·	·
C=CCOc1ccc(C2C(C(=O)c3ccco3)=C(O)C(=O)N2c2nnc(C)s2)cc1 (stereo unspecified)	i	i	i	-5.03*	i	i	i	i	i
COC(=O)c1ccc(NCN2C(=O)C3C4CCC(C4)C3C2=O)cc1 (stereo unspecified)	i	i	i	-5.58*	i	i	i	i	i
Cc1onc(-c2c(F)cccc2Cl)c1C(=O)N1CCc2ccccc2C1	i	i	i	i	i	·	·	·	·
O=C1CC(c2cccc(Oc3ccccc3)c2)NC(=O)N1 (stereo unspecified)	i	i	i	-8.19*	i	i	i	i	i
CC(C)CN(C(=O)COC(=O)c1c2c(nc3ccccc13)CCC2)c1c(N)n(Cc2ccccc2)c(=O)[nH]c1=O	i	i	i	i	i	·	·	·	·
CC(NC(N)=O)C(=O)OCc1ccc(Cl)cc1Cl (stereo unspecified)	i	i	i	-8.15*	i	i	i	i	i
Cc1ccc(CNc2cnccn2)cc1	i	i	i	-6.11*	i	i	i	i	i
O=c1c2ccccc2nc(/C=C/c2ccc([N+](=O)[O-])cc2)n1CCCO	i	i	i	i	i	·	·	·	·
NC(=O)C1CCN(C(=O)NC2CC(=O)N(c3ccc4c(c3)OCCO4)C2)CC1 (stereo unspecified)	i	i	i	-6.95*	i	i	i	i	i
CCC(=O)Nc1ccc(NC(=S)NC(=O)Cc2ccccc2)cc1	i	i	i	i	i	·	·	·	·
Oc1ccc(C(=S)N2CCCCC2)cc1	i	i	i	-4.82*	i	i	i	i	i
Cc1ccc(CCNC(=O)CCS(=O)(=O)c2ccc(Br)cc2)cc1	i	i	i	-8.11*	i	i	i	i	i
COC(=O)c1ccc(NC(=O)CSc2ccccc2)cc1	i	i	i	-5.9*	i	i	i	i	i
CC(=O)NC1=NN(C(C)=O)C(c2sccc2C)S1 (stereo unspecified)	i	i	i	i	i	·	·	·	·
CCNc1ccc(Br)cc(C(=O)/C=C/c2ccc(Cl)cc2)c1=O	i	i	i	i	i	·	·	·	·
Cc1cc(C)nc(/N=C(\N)Nc2ccc(S(N)(=O)=O)cc2)n1	i	i	i	i	i	·	·	·	·
SMILES	RGS4 act	MrgX1 agonist	RGS4 inh	MrgX1 antagonist	MrgX1 PAM	MrgX1 antag conf	HEK293 Ca flux	HEK293 Ca counter	HEK293 Ca cntr2
CC(=O)Cc1nsc(NC(=O)c2ccccc2Cl)n1	i	i	i	i	i	·	·	·	·
CN1CCN(c2ccc(Cl)cc2NC(=O)CN2C(=O)NC(C)(c3ccccc3)C2=O)CC1 (stereo unspecified)	i	i	i	-4.51*	i	i	i	i	i
CCOC(=O)C1=C(CSc2nc3c(cc2C#N)CN(C)CC3)OC(N)=C(C#N)C1c1ccc(F)cc1 (stereo unspecified)	i	i	i	-5.39*	i	i	i	i	i
COCCn1c(=O)[nH]c(=O)c2c1nc(-c1ccc(-c3ccc(Cl)cc3[N+](=O)[O-])o1)n2Cc1ccccc1	i	i	i	i	i	·	·	·	·
C/C(CC(=O)Nc1ccc(Cl)cc1Cl)=N\NC(=O)C(=O)N1CCCC1	i	i	i	i	i	·	·	·	·
COc1ccc(/C=C/c2c([N+](=O)[O-])c(=O)n(C)c(=O)n2C)c(OC)c1	i	i	i	i	i	·	·	·	·
Cc1cc(NC(=O)CCC(=O)N(c2ccccc2)C2(C(=O)NC3CCCCC3)CCCC2)no1	i	i	i	i	i	·	·	·	·
O=C(OCCN1C(=O)c2ccccc2C1=O)c1cccs1	i	i	i	-5.03*	i	i	i	i	i
CCCSCC(=O)Nc1ncc2c(n1)-c1ccccc1CC2	i	i	i	-4.66*	i	75.4%*	i	i	i
CCOC(=O)N1CCN(C(=O)c2ccc3c(=O)n(Cc4ccc(Cl)cc4)c(=S)[nH]c3c2)CC1	i	i	i	i	i	·	·	·	·
NCCCC[C@@H](C(=O)N1CCNCC1)n1cc(CN)nn1	·	i	·	-7.1*	i	i	i	i	i
Cc1ccc(S(=O)(=O)CCC(=O)OCC(=O)NC2CCS(=O)(=O)C2)cc1 (stereo unspecified)	i	i	i	i	i	·	·	·	·
CN(Cc1ccco1)S(=O)(=O)c1cc(F)ccc1CN1C(=O)c2cccnc2C1=O	i	i	i	-4.88*	i	i	i	i	i
Cc1cccc(-n2ncc3c2CCCC3NC(=O)C2CCOCC2)c1C (stereo unspecified)	i	i	i	-5.23*	i	74.0%*	i	i	i
COC(=O)c1ccc(NC(=S)NCCc2ccccc2C)cc1	i	i	i	-5.01*	i	i	i	i	i
NS(=O)(=O)c1ccc(N2N=C(c3ccccc3)CC2c2cccc(F)c2)cc1 (stereo unspecified)	i	i	i	i	i	·	·	·	·

Bioassay records deposited in PubChem BioAssay by Johns Hopkins Ion Channel Center.
